Source: PubChem BioAssay
A selection: hits, their analogues and other compounds. The true share with any hit is near 1.9%.
IMP-1 inh: inhibitors of Pseudomonas aeruginosa IMP-1 metallo-beta-lactamase | inhibition, % at 5.6 µM | purified IMP-1, nitrocefin hydrolysis, epi-absorbance fluorescence | actives 0.45% (n = 290,000);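 active = inhibition above the mean plus 3 SD of all compounds in the same screening run, cut at about 4.5% in these data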
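System: Purified recombinant IMP-1 metallo-beta-lactamase enzyme | Measured by: Fluorescence quenching readout, ex 480/em 530 nm | Replication: Singlicate | Incubation: 15 min preincubation plus 25 min reaction at 25 °C | Evaluation: Percent inhibition from optical density relative to buffer-blank wells | Benchmarks: DMSO with and without IMP-1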
VIM-2 inhibitor: blocks Pseudomonas aeruginosa VIM-2 metallo-beta-lactamase. inhibition, % at 5.6 µM. purified VIM-2, nitrocefin hydrolysis, epi-absorbance fluorescence. AID 1527. actives 0.89% (n = 290,000);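 active = inhibition above the mean of all tested compounds plus 3 SD, cutoff set per screening run, cut at about 7.5% in these data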;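 also: red hydrolysis product quenches plate fluorescence so inhibitors raise well fluorescence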
FID counter: fluorescent intercalator displacement, NS3 helicase counter-screen | actives 0.17% (n = 290,000) | inhibition, % at 7.9 µM | DNA fluorescent intercalator displacement, fluorescence; in the data active = inhibition above about 37%;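 also: higher means more ethidium bromide displaced from hairpin DNA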
NS3 helicase inh: inhibitors of Hepatitis C virus NS3 helicase. NS3 helicase DNA unwinding, Cy5 molecular beacon fluorescence. inhibition, % at 10.9 µM. actives 0.56% (n = 290,000);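 active = inhibition above the mean of all tested compounds plus 3 SD, set per campaign, cut at about 35% in these data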
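test system = hepatitis C virus NS3 helicase domain fragment enzyme | reagent = annealed dual-labelled DNA beacon duplex, ATP-started | times = 1 h at 25 °C | detection = Cy5 fluorescence, 0 and 60 min reads | read-out basis = percent inhibition from t60/t0 fluorescence ratio | control set = DMSO and thioflavine S | replication = one well per compound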
A number is an active result.

`CCn1c(=O)c2sccc2n2c(CCCC(=O)N3CCN(c4ccccn4)CC3)nnc12` gave IMP-1 inh inactive, VIM-2 inhibitor 8.8, FID counter inactive and NS3 helicase inh inactive.
CCCc1cc(NCCN(C)C)n2c(nc3ccccc32)c1C#N was read as IMP-1 inh inactive, VIM-2 inhibitor 8.3, FID counter inactive and NS3 helicase inh inactive.
CCOc1ccc(NC(=O)CN(C)Cc2cc(=O)n3c(-c4ccccc4)csc3n2)cc1OCC was read as IMP-1 inh inactive, VIM-2 inhibitor inactive, FID counter inactive and NS3 helicase inh inactive.
Screening CCOC(=O)Cc1nnc(NC(=O)C(CC)Sc2nnc3c4ccccc4n(C)c3n2)s1 (configuration not stated) returned IMP-1 inh inactive, VIM-2 inhibitor 9.3, FID counter inactive and NS3 helicase inh inactive.
`O=C(O)[C@H](Cc1ccccc1)N1C(=O)c2c(Cl)c(Cl)c(Cl)c(Cl)c2C1=O` gave IMP-1 inh inactive, VIM-2 inhibitor 8.5, FID counter inactive and NS3 helicase inh inactive.
O=C(Oc1ccccc1O)c1cccc2ccccc12 was read as IMP-1 inh inactive, VIM-2 inhibitor inactive, FID counter inactive and NS3 helicase inh inactive.
Screening COc1ccc2[nH]c(=O)c(CN(Cc3nnnn3Cc3ccco3)C3CCCCC3)cc2c1 returned IMP-1 inh inactive, VIM-2 inhibitor inactive, FID counter inactive and NS3 helicase inh 42.
Screening COc1ccc(-c2cc(C(F)(F)F)nc(SCCC(=O)N3CCCC3)n2)cc1 returned IMP-1 inh inactive, VIM-2 inhibitor inactive, FID counter inactive and NS3 helicase inh inactive.
For Nn1c(-c2ccco2)n[nH]c1=S the results were IMP-1 inh inactive, VIM-2 inhibitor inactive, FID counter inactive and NS3 helicase inh inactive.
Screening CC(C)=CCN1CCN(Cc2cccn2-c2ncccn2)CC1CCO (configuration not stated) returned IMP-1 inh inactive, VIM-2 inhibitor inactive, FID counter inactive and NS3 helicase inh inactive.
`O=C(O)c1ccccc1C(=O)Nc1ccc(S(=O)(=O)Nc2ccc(F)cc2)cc1` gave IMP-1 inh inactive, VIM-2 inhibitor inactive, FID counter inactive and NS3 helicase inh inactive.
O=C(CCC(=O)N/N=C/c1cc(Cl)cc(Cl)c1O)NCc1ccccc1 was read as IMP-1 inh inactive, VIM-2 inhibitor inactive, FID counter inactive and NS3 helicase inh inactive.
Cc1nc2ccccn2c1-c1csc(Nc2cccc(O)c2)n1 was read as IMP-1 inh inactive, VIM-2 inhibitor 11, FID counter inactive and NS3 helicase inh inactive.
Screening CCC(C)N(C)Cc1cccc(C2(O)CCN(S(=O)(=O)c3ccc(F)c(C)c3)CC2)c1 (configuration not stated) returned IMP-1 inh inactive, VIM-2 inhibitor inactive, FID counter 38 and NS3 helicase inh inactive.
`Cc1oc(-c2ccc(Cl)cc2)nc1CN1CCC(C(=O)NCCCN2CCCC(C)C2)CC1` (configuration not stated) gave IMP-1 inh inactive, VIM-2 inhibitor inactive, FID counter inactive and NS3 helicase inh inactive.
COc1nc(NC(C)C)nc(N(C#N)CN2C(=O)c3ccccc3S2(=O)=O)n1 was read as IMP-1 inh 12.0, VIM-2 inhibitor inactive, FID counter inactive and NS3 helicase inh inactive.
For COc1cccc(C(=O)Oc2ccc3ccc(=O)oc3c2)c1 the results were IMP-1 inh inactive, VIM-2 inhibitor inactive, FID counter inactive and NS3 helicase inh inactive.
`C#CCOCCOCCOCCNc1nc(N2CCN(C(=O)[C@H]([C@@H](C)CC)n3cc([C@@H](N)Cc4ccc(O)cc4)nn3)CC2)nc(N2CCN(C(=O)[C@H](CCCCN)n3cc([C@@H](N)CC(C)C)nn3)CC2)n1` gave IMP-1 inh inactive, VIM-2 inhibitor inactive, FID counter 44.8 and NS3 helicase inh inactive.
Screening COc1ccc(/C=N/NC(=O)CN(C)S(=O)(=O)c2ccc(NC(C)=O)cc2)cc1 returned IMP-1 inh 31, VIM-2 inhibitor inactive, FID counter inactive and NS3 helicase inh inactive.
For Oc1sc(C=Nc2ccc(F)cc2)c2ccccc12 the results were IMP-1 inh 13, VIM-2 inhibitor inactive, FID counter inactive and NS3 helicase inh inactive.
Cc1cc(C(=O)NNC(=S)Nc2ccccc2)nn1C was read as IMP-1 inh inactive, VIM-2 inhibitor inactive, FID counter inactive and NS3 helicase inh inactive.
Screening Cn1ccnc1SCC(=O)Nc1cccc2ccccc12 returned IMP-1 inh inactive, VIM-2 inhibitor inactive, FID counter inactive and NS3 helicase inh inactive.
For C#CCOCCOCCOCCNc1nc(N2CCN(C(=O)C(Cc3ccc(O)cc3)n3cc(C(N)C(C)CC)nn3)CC2)nc(N2CCN(C(=O)C(Cc3ccc(O)cc3)n3cc(C(N)C(C)CC)nn3)CC2)n1 (configuration not stated) the results were IMP-1 inh inactive, VIM-2 inhibitor inactive, FID counter 39.6 and NS3 helicase inh inactive.
Screening Cc1ccc(NC(=O)CN2C(=O)S/C(=C\c3cc(Cl)c(OCC(=O)O)c(Cl)c3)C2=O)cc1 returned IMP-1 inh inactive, VIM-2 inhibitor inactive, FID counter inactive and NS3 helicase inh inactive.
CCCCn1c(-c2ccc([N+](=O)[O-])cc2)n[nH]c1=S was read as IMP-1 inh inactive, VIM-2 inhibitor 12.6, FID counter inactive and NS3 helicase inh inactive.
Screening Clc1ccc(-c2nnc(-c3ccccc3)o2)cn1 returned IMP-1 inh inactive, VIM-2 inhibitor inactive, FID counter inactive and NS3 helicase inh inactive.
CCCCn1c(=NC(=O)c2ccco2)c(C(=O)OCC)cc2c(=O)n3ccccc3nc21 was read as IMP-1 inh inactive, VIM-2 inhibitor inactive, FID counter inactive and NS3 helicase inh inactive.
Screening C=CCSc1n[nH]c(-c2ccccc2)n1 returned IMP-1 inh inactive, VIM-2 inhibitor inactive, FID counter inactive and NS3 helicase inh inactive.
`Cc1cc(NCc2ccccn2)n2c(nc3ccccc32)c1C#N` gave IMP-1 inh inactive, VIM-2 inhibitor 11.7, FID counter inactive and NS3 helicase inh inactive.
For Cc1ccccc1CN1CCN(Cc2cc3ccccc3o2)CC1CCO (configuration not stated) the results were IMP-1 inh inactive, VIM-2 inhibitor inactive, FID counter inactive and NS3 helicase inh inactive.
COCCNC(=O)C(c1cccs1)N(Cc1cccs1)C(=O)Cn1nnc2ccccc21 (configuration not stated) was read as IMP-1 inh 4.6, VIM-2 inhibitor inactive, FID counter inactive and NS3 helicase inh inactive.
Screening CCOc1ccccc1NC(=O)CCS(=O)(=O)c1ccc(Br)cc1 returned IMP-1 inh 18, VIM-2 inhibitor inactive, FID counter inactive and NS3 helicase inh inactive.
CCCCC(=O)Nc1nnc(CCOC)s1 was read as IMP-1 inh inactive, VIM-2 inhibitor inactive, FID counter inactive and NS3 helicase inh inactive.
For CCc1ccccc1NC(=O)CCS(=O)(=O)c1ccc(Br)cc1 the results were IMP-1 inh 34, VIM-2 inhibitor inactive, FID counter inactive and NS3 helicase inh inactive.
Screening Cc1ccc2oc(=O)c3cc(C(=O)NCCCN4CCCC(C)C4)sc3c2c1 (configuration not stated) returned IMP-1 inh inactive, VIM-2 inhibitor 11, FID counter 39 and NS3 helicase inh inactive.
`Cc1ccc(-c2nc(CS(=O)(=O)CC(=O)NCCCN(Cc3ccccc3)C(C)C)c(C)o2)cc1` gave IMP-1 inh inactive, VIM-2 inhibitor inactive, FID counter 37 and NS3 helicase inh inactive.
For Cc1cc(NC(=O)COc2ccccc2C)ccc1NC(=O)c1cccs1 the results were IMP-1 inh inactive, VIM-2 inhibitor inactive, FID counter inactive and NS3 helicase inh inactive.
